Among the data in ChEMBL document CHEMBL1134414, “Synthesis, antitumor cytotoxicity, and DNA-binding of novel N-5,2-di(omega-aminoalkyl)-2,6-dihydropyrazolo[3,4,5-kl]acridine-5-carboxamides” (J Med Chem, 2001) are K app and IC50 values, retold here.

Molecules are shown by their SMILES.

The subject of assay [1] is Nucleic Acid. Nature of the assay: Apparent equilibrium constant for binding to calf thymus DNA by competitive displacement fluorometric assay. In kind it is functional. Conditions: Bos taurus.
Assay [2] has as its system HT-29. As to the kind of experiment: Concentration required to inhibit cell growth by 50% in vitro against Human colon adenocarcinoma cell line. The assay is classed as functional, cell-based. The gist of the method:
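HT29 cells seeded at 2.5×10^4 cells/mL and exposed to drug continuously for 144 h. Assays run in triplicate.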

What is called IC50 is the concentration that gives 50% inhibition. Low values mean inhibition by little substance, high ones a need for much substance.

For the molecule `O=C1c2c(O)ccc(O)c2C(=O)c2c(NCCNCCO)ccc(NCCNCCO)c21`, in assay [1], the K app came to 3.41e+08 M⁻¹.

Regarding `O=C(NCCNCCO)c1ccc2c3c(c4ccccc4nc13)NN2CCN1CCCCC1`, in assay [2], the IC50 was 560 nM.

On to `CN(C)CCNC(=O)c1ccc2c3c(c4cc(O)ccc4nc13)NN2CCN1CCCC1`, for which the IC50 in assay [2] amounted to 910 nM.

In the case of `CN(C)CCCNC(=O)c1ccc2c3c(c4ccccc4nc13)NN2CCN(C)C`, the IC50 in assay [2] is 600 nM.

In the case of `CN(C)CCCN1Nc2c3cc(O)ccc3nc3c(C(=O)NCCN(C)C)ccc1c23`, half-maximal inhibition in assay [2] (IC50) was put at 1800 nM.

With `O=C(NCCN1CCCCC1)c1ccc2c3c(c4ccccc4nc13)NN2CCN1CCCCC1`, in assay [2], the IC50 amounted to 450 nM.

Consider `CN(C)CCNC(=O)c1ccc2c3c(c4cc([N+](=O)[O-])ccc4nc13)NN2CCN(C)C`, for which the IC50 in assay [2] is 3.9 nM.

With `CN(C)CCNC(=O)c1ccc2c3c(c4ccccc4nc13)NN2CCN(C)C`, 210 nM corresponded to half-maximal inhibition in assay [2] (IC50).

In assay [2], `CN(C)CCNC(=O)c1ccc2c3c(c4cc([N+](=O)[O-])ccc4nc13)NN2CCN1CCCCC1` showed an IC50 of 31 nM.

In the case of `CN(C)CCN1Nc2c3ccccc3nc3c(C(=O)NCCN)ccc1c23`, the IC50 in assay [2] was 300 nM.

Molecule `CN(C)CCNC(=O)c1ccc2c3c(c4cc(O)ccc4nc13)NN2CCN(C)C` registered an IC50 in assay [2] of 600 nM.

Regarding `CCN(CC)CCNC(=O)c1ccc2c3c(c4ccccc4nc13)NN2CCN(CC)CC`, the IC50 in assay [2] came to 410 nM.

In assay [2], `CN(C)CCNC(=O)c1ccc2c3c(c4cc(O)ccc4nc13)NN2CCN1CCCCC1` returned an IC50 of 630 nM.

Consider `CN(C)CCNC(=O)c1ccc2c3c(c4cc(N)ccc4nc13)NN2CCN(C)C`, for which the IC50 in assay [2] stood at 910 nM.

In assay [2], `COc1ccc2c(c1)-c1nn(CCCN(C)C)c3ccc(C(=O)NCCN(C)C)c(c13)N2` displayed an IC50 of 490 nM.

Regarding `CN(C)CCNC(=O)c1ccc2c3c(c4ccccc4nc13)NN2CCN1CCCCC1`, in assay [2], the IC50 amounted to 210 nM.

With `CN(C)CCCNC(=O)c1ccc2c3c(c4ccccc4nc13)NN2CCCN(C)C`, the IC50 in assay [2] stood at 2300 nM.

In assay [2], `CN(C)CCNC(=O)c1ccc2c3c(c4cc(N)ccc4nc13)NN2CCN1CCCCC1` had an IC50 of 170 nM.

For the molecule `COc1ccc2c(c1)-c1nn(CCN(C)C)c3ccc(C(=O)NCCN(C)C)c(c13)N2`, the IC50 in assay [2] was found to be 120 nM.

Consider `COc1ccc2c(c1)-c1nn(CCN3CCCC3)c3ccc(C(=O)NCCN(C)C)c(c13)N2`, for which, in assay [2], 400 nM corresponded to half-maximal inhibition (IC50).

In assay [2], `CN(C)CCNC(=O)c1ccc2c3c(c4cc([N+](=O)[O-])ccc4nc13)NN2CCN1CCCC1` came in with an IC50 of 360 nM.

`CN(C)CCNC(=O)c1ccc2c3c(c4ccccc4nc13)NN2CCN1CCCC1`: the IC50 in assay [2] was determined as 190 nM.

`CN(C)CCN1Nc2c3ccccc3nc3c(C(=O)NCCNCCO)ccc1c23` returned an IC50 in assay [2] of 560 nM.

For `O=C(NCCNCCO)c1ccc2c3c(c4ccccc4nc13)NN2CCN1CCCC1`, the IC50 in assay [2] turned out to be 1700 nM.

Regarding `CN(C)CCCN1Nc2c3ccccc3nc3c(C(=O)NCCN(C)C)ccc1c23`, 250 nM corresponded to half-maximal inhibition in assay [2] (IC50).

In turn, `COc1ccc2c(c1)-c1nn(CCN3CCCCC3)c3ccc(C(=O)NCCN(C)C)c(c13)N2` gave an IC50 in assay [2] of 260 nM.
